Sampled rows, rich in hits. Any-hit rate of the full collection: about 1.8%.
M4 antag: CHRM4 antagonism in calcium assay | P08173 | CHO-hM4 cells, ACh EC80, Fluo-8 calcium fluorescence | hit rate 0.73% among 360,000 | inhibition, % at 3 µM;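 active = inhibition above its plate's cutoff, the mean inhibition of sample wells plus 3 SD, cut at about 27% in these data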
M5 ag: agonists of human muscarinic M5 receptor (CHRM5). P08912. CHO-K1 hM5 cells, Fluo-8 calcium fluorescence; 0% DMSO wells, 100% maximal acetylcholine response. activation, % at 3 µM. hit rate 0.19% among 360,000. AID 624037;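 active = activation above the run's mean over test compounds plus 3 SD, cut at about 23% in these data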;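 also: signal is peak over basal fluorescence ratio across the kinetic read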
Target sequence (P08912 whole entry, looked up): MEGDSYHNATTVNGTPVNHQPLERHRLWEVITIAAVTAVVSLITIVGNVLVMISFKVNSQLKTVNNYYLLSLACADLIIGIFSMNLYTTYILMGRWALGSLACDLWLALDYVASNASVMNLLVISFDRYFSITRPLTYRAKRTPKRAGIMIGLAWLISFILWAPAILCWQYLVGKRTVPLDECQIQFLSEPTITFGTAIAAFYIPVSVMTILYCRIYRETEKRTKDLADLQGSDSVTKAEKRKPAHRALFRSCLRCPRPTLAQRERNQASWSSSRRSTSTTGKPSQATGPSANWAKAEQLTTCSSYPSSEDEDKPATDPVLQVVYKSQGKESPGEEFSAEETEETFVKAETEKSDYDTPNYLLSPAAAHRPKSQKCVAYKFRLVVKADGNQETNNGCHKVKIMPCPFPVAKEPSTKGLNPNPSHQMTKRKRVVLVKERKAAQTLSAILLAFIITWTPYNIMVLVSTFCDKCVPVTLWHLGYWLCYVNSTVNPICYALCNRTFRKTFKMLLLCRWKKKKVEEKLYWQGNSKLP
M4 ag: agonists of human muscarinic M4 receptor (CHRM4); hit rate 0.14% among 360,000; CHO-K1 hM4/Gqi5, Fluo-8 calcium fluorescence; vehicle 0%, full acetylcholine response 100%; activation, % at 3 µM;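 active = activation above the run mean over all test wells plus 3 SD, cut at about 32% in these data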;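 also: peak over basal fluorescence ratio per well then scaled between controls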
M5 PAM: CHRM5 positive allosteric modulation. hit rate 0.3% among 360,000. activation, % at 3 µM. CHO-K1 hM5, Fluo-8 calcium, ACh EC20 PAM; 0% = ACh EC20, 100% = ACh EC100;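 active = activation above the run cutoff, the mean activation of all test compounds plus 3 SD, cut at about 18% in these data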
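Test system: CHO-K1 hM5 cells / Doses: single-point, 3 µM nominal / Times: Post-acetylcholine fluorescence recording 140 s / Technique: Fluo-8 calcium fluorescence / Measure: Max/basal fluorescence ratio as % of EC20–EC100 ACh window / Benchmarks: low control EC20 acetylcholine (0%), high control EC100 acetylcholine (100%) / Replicates: one well per compound, no replicates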
CHRM4 PAM: positive allosteric modulators of human muscarinic M4 receptor | AID 624126 | P08173 | hit rate 0.4% among 360,000 | activation, % at 3 µM | CHO-K1 hM4/Gqi5, Fluo-8 calcium fluorescence, ACh EC20; 0% = ACh EC20, 100% = maximal ACh;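 active = activation above its plate's cutoff, the mean activation of sample wells plus 3 SD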
M5 antag: antagonists of human muscarinic M5 receptor (CHRM5); P08912; CHO-hM5 cells, Fluo-8 calcium fluorescence, ACh EC80; inhibition, % at 3 µM; hit rate 0.59% among 360,000; AID 624040;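 active = inhibition above a per-plate cutoff, the mean of that plate's test compounds plus 3 SD, cut at about 27% in these data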
Large screens that a line does not name were inactive; ! = not active in a repeat.

Cc1cc(NC(=O)c2cc3ccccc3o2)ccc1NC(=O)c1ccccc1	none
CCN(CC)CCCCNc1ncc2cc(-c3cc(OC)cc(OC)c3)c(NC(=O)NC(C)(C)C)nc2n1	none
CCCCNc1c(-c2ccc(OC)c(SC(C)CC)c2)nc2ccc(C)cn12 (centres undefined)	M4 antag 31.1!
CC(C)C[C@@]12C(=O)N(c3cccc(Cl)c3)C(=O)N1[C@H](c1ccc(Br)cc1)[C@@H]1C(=O)N(C(C)(C)C)C(=O)[C@@H]12	none
CC(NCC(O)COc1ccccc1)C1COc2ccccc2O1 (centres undefined)	none
COc1cccc2cc(C(=O)c3ccc([N+](=O)[O-])cc3)oc12	none
Cc1c(C(=O)NCc2cccs2)sc(=O)n1Cc1ccc(S(C)(=O)=O)cc1	none
N#Cc1ccccc1OCCCN1CCC(C(O)(c2ccccc2)c2ccccc2)CC1	M4 antag 27
Cc1ccc(C)c(Nc2nn3c(=O)c4ccc(C(=O)NCc5cccnc5)cc4nc3s2)c1	M4 antag 31.0
COc1ccc(C)cc1NS(=O)(=O)c1ccc2c(c1)N(C)CCO2	none
Cc1ccc(NC(=O)c2cc([N+](=O)[O-])ccc2N2CCOCC2)cc1S(=O)(=O)N(C)C	M4 antag 49
O=C1CC(N(O)c2ccccc2)C(=O)N1c1cc(Cl)cc(Cl)c1 (centres undefined)	M5 ag 30
COc1ccccc1N1C(=O)c2ccc(C(=O)Nc3ccccc3O)cc2C1=O	M4 antag 30, M5 antag 33
CCOC(=O)N1CCN(S(=O)(=O)N2CCCC(C(=O)NCc3ccc(C)cc3)C2)CC1 (centres undefined)	none
O=C(O)c1cccc(OCCN2CCCC2=O)c1	none
Cn1ncc(Cl)c1C(=O)N1CCN(c2ccc(Cl)c(Cl)c2)CC1	M5 antag 29.1
O=C(CBr)Nc1c2c(nn1-c1ccccc1)CSC2	none
OC(CNCC1(N2CCCCC2)CCCCC1)COc1ccc(Cl)cc1Cl (centres undefined)	M5 PAM 26
C(=N\c1nc2ccccc2n1CCN1CCCCC1)/c1ccc2c(c1)OCO2	M5 PAM 23
CCOC(=O)C1CCN(C(C)=C2C(=O)c3ccccc3C2=O)CC1	CHRM4 PAM 17.0
O=C(c1ccc(S(=O)(=O)Nc2ccccc2)cc1)N1CCCC(C(F)(F)F)C1 (centres undefined)	M5 ag 36
CCCOc1cc(NCc2ccccc2)c2ncn(C(C)C)c2c1	CHRM4 PAM 24
CSc1ccc(C(=O)C2CCCN(Cc3ccc(N4CCNC4=O)cc3)C2)cc1 (centres undefined)	M4 antag 70
COc1ccc(-c2cc(C(N)=O)nc(N3CCCCCC3)n2)cc1	CHRM4 PAM 28
CNC[C@@H]1Oc2cc(Br)ccc2S(=O)(=O)N([C@@H](C)CO)C[C@@H]1C	M4 antag 48.0
Cc1ccc(C(=O)NC2CC3CCCC(C2)N3C(=S)NCc2ccco2)cc1 (centres undefined)	CHRM4 PAM 21
COc1ccccc1/C=C/C(=O)OCC(=O)c1c(N)n(C)c(=O)n(C)c1=O	M5 PAM 19
CCCCCCCCCCOC(=O)Cn1c(COc2ccccc2OC)[n+](C)c2ccccc21	M4 antag 58.2, M5 antag 45.2
CN(C)c1ccc(/C=C/C(=O)c2cccnc2)cc1	M5 ag 107, M4 ag 39
COc1cccc(N(C(=O)c2snc(C(N)=O)c2N)C(C(=O)NCc2ccccc2)c2ccc(O)cc2)c1 (centres undefined)	M5 antag 30.9
Cc1cc(C(=O)N2CCC(C)CC2)on1	M5 PAM 18
CN1CCc2nc3ccc(Cl)cc3c(-c3ccccc3Cl)c2C1	M4 antag 69.6, M5 antag 65.7
COc1ccc(C[C@@H]2OC3(C=CC(=O)C=C3)O[C@H]2Cc2ccc(OC)cc2)cc1	M4 antag 76
Nn1c(SCC(=O)Nc2cccc(Br)c2)nnc1C1CC1	none
CC1CCc2c(nc3sc4c(c3c2N)CCCC4)C1 (centres undefined)	none
CC(=O)c1c(C)[nH]c(C(=O)O)c1C	none
COC(=O)c1cc(NC(=O)Nc2cccc(Cl)c2)ccc1Cl	M5 antag 31.9
COc1ccccc1OCC(=O)Nc1nonc1NC(=O)COc1ccccc1OC	none
O=C(CCN1C(=O)C2CCCCC2C1=O)Nc1ccc(Br)cc1F (centres undefined)	none
CCCCNC(=O)CSc1ccc(S(=O)(=O)N2CCOCC2)cn1	none
Cc1ccccc1C(=O)N1CCN(c2ccc(NC(=O)CSc3ccc(Cl)cc3)cc2)CC1	M4 antag 27
CC(=O)c1cc2c(cc1NS(=O)(=O)c1ccccc1)OCO2	M4 antag 30
COc1ccc(C2SCC(=O)N2c2c(C)n(C)n(-c3ccccc3)c2=O)cc1OC (centres undefined)	M5 PAM 33
CC(C)NC(=O)/C(=C/c1cn(-c2ccccc2)nc1-c1cccc([N+](=O)[O-])c1)NC(=O)c1ccccc1	M4 antag 32
O=S(=O)(c1ccc(NC(=S)NC23CC4CC(CC(C4)C2)C3)cc1)N1CCCCC1	none
Cc1ccc(/C=C/C(=O)c2cc(Br)ccc2OC(=O)c2ccco2)cc1	M5 PAM 21.2
COc1ccc(N2CCN(S(=O)(=O)c3ccc(OC)cc3)CC2)cc1	none
CC(C)(C)NC(=O)C(c1cc2ccccc2o1)n1c(=O)c(-c2ccco2)nc2ccccc21 (centres undefined)	none
N#CC(C#N)=C1C=C2C=C(N3CCOCC3)CCC2CC1 (centres undefined)	M4 antag 29, M5 ag 37, M4 ag 52
COc1ccccc1NC1=CC(=O)CC(c2ccccc2)C1 (centres undefined)	none
CC(C)c1ccc(CN2CCC(Oc3ccc(C(=O)N4CCCC4)cc3)CC2)cc1	M4 antag 31.4, M5 antag 29.8
CC(C)NC(=O)C1(C)CCCN1C(=O)c1cc(C#N)cs1 (centres undefined)	none
Cn1c(=O)c2[nH]c(CCCCc3nc4ccccc4[nH]3)nc2n(C)c1=O	none
C=CCn1c(COc2ccccc2)nc2ccccc21	none
CCC(CC)N1CCN(S(=O)(=O)c2ccc(OC)cc2)CC1	M5 PAM 21
Cc1cc(=O)[nH]c2cc(Cl)ccc12	none
O=C(c1ccccc1)c1ccc(C(=O)N2CCCC(C(F)(F)F)C2)cc1 (centres undefined)	none
CN(CC(=O)Nc1ccccc1Br)C(=O)CN1CCN(Cc2cccc(Cl)c2)CC1	none

High-throughput results from PubChem.
